Experimental data taken from ChEMBL document CHEMBL3808334, “Synthesis and in vitro evaluation of novel triazine analogues as anticancer agents and their interaction studies with bovine serum albumin” (Eur J Med Chem, 2016).

Columns and labels:
[1] = Growth inhibition of human TK10 cells assessed as cell growth at 10^-4 M incubated for 48 hrs by sulforhodamine B assay; format: functional; conditions: TK-10, 48 h, read-out: Activity
Malme-3M = assay: Growth inhibition of human MALME-3M cells incubated for 48 hrs by sulforhodamine B assay; format: functional
Procedure, shortened: (§1)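 Cells were plated at 5,000–40,000 per well according to doubling time and preincubated 24 h at 37 °C in 5% CO2; time-zero plates were then TCA-fixed. Five concentrations (10-fold or ½-log dilutions, DMSO stock) were incubated 48 h. Cells were TCA-fixed, stained with 0.4% SRB and read at 515 nm. GI50 was taken where [(Ti−Tz)/(C−Tz)]×100 = 50.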

SK-MEL-28 = assay: Growth inhibition of human SK-MEL-28 cells incubated for 48 hrs by sulforhodamine B assay; format: functional; conditions: SK-MEL-28, 48 h; procedure, shortened: as §1
[2] = Growth inhibition of human TK10 cells assessed as cell growth at 10^-5 M incubated for 48 hrs by sulforhodamine B assay; format: functional; conditions: TK-10, 48 h, read-out: Activity
A549 [3] = assay: Growth inhibition of human A549/ATCC cells assessed as cell growth at 10^-4 M incubated for 48 hrs by sulforhodamine B assay; format: functional; conditions: A549, 48 h, read-out: Activity
MDA-MB-435 = assay: Growth inhibition of human MDA-MB-435 cells assessed as cell growth at 10^-7 M incubated for 48 hrs by sulforhodamine B assay; format: functional; conditions: MDA-MB-435, 48 h, read-out: Activity
[4] = Growth inhibition of human LOXIMVI cells assessed as cell growth at 10 uM incubated for 48 hrs by sulforhodamine B assay; format: functional; conditions: LOX IMVI, read-out: Activity
A549 [5] = assay: Growth inhibition of human A549/ATCC cells assessed as cell growth at 10^-8 M incubated for 48 hrs by sulforhodamine B assay; format: functional; conditions: A549, 48 h, read-out: Activity
Procedure, shortened: (§2)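 Five-dose assay: five concentrations from 10-fold or ½-log serial dilutions. Cells are plated at 5,000–40,000 per well according to doubling time, grown 24 h, then exposed 48 h at 37 °C, 5% CO₂. Fixed with cold 50% TCA (final addition) for 60 min at 4 °C and stained with 0.4% SRB in 1% acetic acid. Bound dye is solubilized in 10 mM Tris base and read at 515 nm. GI₅₀ is where [(Ti−Tz)/(C−Tz)]×100 = 50, with a time-zero plate as Tz.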

786-0 = assay: Growth inhibition of human 786-0 cells assessed as cell growth at 10^-7 M incubated for 48 hrs by sulforhodamine B assay; format: functional; conditions: 786-0, 48 h, read-out: Activity; procedure, shortened: as §2
[6] = Growth inhibition of human PC3 cells assessed as cell growth at 10^-7 M incubated for 48 hrs by sulforhodamine B assay; format: functional; conditions: PC-3, 48 h, read-out: Activity
[7] = Growth inhibition of human MOLT4 cells assessed as cell growth at 10^-6 M incubated for 48 hrs by sulforhodamine B assay; format: functional; conditions: MOLT-4, 48 h, read-out: Activity
A549 [8] = assay: Growth inhibition of human A549/ATCC cells assessed as cell growth at 10^-6 M incubated for 48 hrs by sulforhodamine B assay; format: functional; conditions: A549, 48 h, read-out: Activity; procedure, shortened: as §2
NCI-H322M = assay: Growth inhibition of human NCI-H322M cells assessed as cell growth at 10^-6 M incubated for 48 hrs by sulforhodamine B assay; format: functional; conditions: read-out: Activity
NCI-H460 = assay: Growth inhibition of human NCI-H460 cells assessed as cell growth at 10^-6 M incubated for 48 hrs by sulforhodamine B assay; format: functional; conditions: NCI-H460, 48 h, read-out: Activity
[9] = Growth inhibition of human SW620 cells assessed as cell growth at 10^-6 M incubated for 48 hrs by sulforhodamine B assay; format: functional; conditions: SW-620, 48 h, read-out: Activity
NCI-H522 [10] = assay: Growth inhibition of human NCI-H522 cells assessed as cell growth at 10^-8 M incubated for 48 hrs by sulforhodamine B assay; format: functional; conditions: NCI-H522, 48 h, read-out: Activity
[11] = Growth inhibition of human SNB19 cells assessed as cell growth at 10^-8 M incubated for 48 hrs by sulforhodamine B assay; format: functional; conditions: SNB-19, 48 h, read-out: Activity
U-251 = assay: Growth inhibition of human U251 cells assessed as cell growth at 10^-8 M incubated for 48 hrs by sulforhodamine B assay; format: functional; conditions: U-251, 48 h, read-out: Activity
[12] = Growth inhibition of human LOXIMVI cells assessed as cell growth at 10^-8 M incubated for 48 hrs by sulforhodamine B assay; format: functional; conditions: LOX IMVI, read-out: Activity
[13] = Growth inhibition of human UACC62 cells assessed as cell growth at 10^-6 M incubated for 48 hrs by sulforhodamine B assay; format: functional; conditions: UACC-62, 48 h, read-out: Activity
[14] = Growth inhibition of human SKOV3 cells assessed as cell growth at 10^-6 M incubated for 48 hrs by sulforhodamine B assay; format: functional; conditions: SK-OV-3, 48 h, read-out: Activity
A549 [15] = assay: Growth inhibition of human A549/ATCC cells assessed as cell growth at 10^-5 M incubated for 48 hrs by sulforhodamine B assay; format: functional; conditions: A549, 48 h, read-out: Activity; procedure, shortened: as §2
NCI-H522 [16] = assay: Growth inhibition of human NCI-H522 cells assessed as cell growth at 10^-5 M incubated for 48 hrs by sulforhodamine B assay; format: functional; conditions: NCI-H522, 48 h, read-out: Activity
KM12 [17] = assay: Growth inhibition of human KM12 cells assessed as cell growth at 10^-5 M incubated for 48 hrs by sulforhodamine B assay; format: functional; conditions: KM12, 48 h, read-out: Activity
NCI-H522 [18] = assay: Growth inhibition of human NCI-H522 cells assessed as cell growth at 10 uM incubated for 48 hrs by sulforhodamine B assay; format: functional; conditions: NCI-H522, 48 h, read-out: Activity
KM12 [19] = assay: Growth inhibition of human KM12 cells assessed as cell growth at 10 uM incubated for 48 hrs by sulforhodamine B assay; format: functional; conditions: KM12, 48 h, read-out: Activity
Albumin = Albumin (Bos taurus, UniProt P02769); assay: Binding affinity to bovine serum albumin assessed as red shift in emission intensity up to 20 uM by fluorescence spectroscopic analysis relative to control; format: ADME; conditions: cattle, isolated protein
Sequence of Albumin (P02769 whole entry): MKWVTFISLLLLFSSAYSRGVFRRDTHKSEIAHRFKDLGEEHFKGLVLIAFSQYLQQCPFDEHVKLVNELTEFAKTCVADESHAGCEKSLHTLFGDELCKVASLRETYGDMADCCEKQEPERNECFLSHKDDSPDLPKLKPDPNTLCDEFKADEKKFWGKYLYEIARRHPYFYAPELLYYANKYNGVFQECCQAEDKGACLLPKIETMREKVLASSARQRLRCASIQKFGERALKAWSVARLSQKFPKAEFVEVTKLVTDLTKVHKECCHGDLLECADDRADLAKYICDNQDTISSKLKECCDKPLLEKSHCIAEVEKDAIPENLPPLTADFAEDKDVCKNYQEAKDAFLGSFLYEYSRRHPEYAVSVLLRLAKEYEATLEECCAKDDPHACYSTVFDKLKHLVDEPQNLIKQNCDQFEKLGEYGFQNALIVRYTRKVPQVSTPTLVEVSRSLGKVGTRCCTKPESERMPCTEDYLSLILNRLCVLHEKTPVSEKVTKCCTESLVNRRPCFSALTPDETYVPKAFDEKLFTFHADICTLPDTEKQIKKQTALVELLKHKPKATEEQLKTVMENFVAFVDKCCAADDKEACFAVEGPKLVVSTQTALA
Procedure, shortened: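 Fluorescence titration of 10 µM BSA in 0.1 M phosphate buffer pH 7.4 with compound at 0–20 µM, diluted from DMSO stocks. Excitation 280 nm, slit 10 nm, 1 cm quartz cell, 300 K. Changes in the 350 nm Trp emission, new bands near 370–373 nm and isoemissive points are read against BSA alone.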

[20] = Growth inhibition of human renal cancer cells incubated for 48 hrs by sulforhodamine B assay; format: functional; conditions: Cancer cell lines
[21] = Growth inhibition of human prostate cancer cells incubated for 48 hrs by sulforhodamine B assay; format: functional; conditions: Cancer cell lines
[22] = Growth inhibition of human breast cancer cells incubated for 48 hrs by sulforhodamine B assay; format: functional; conditions: Cancer cell lines
[23] = read-out: LC50 (the source's name)
[24] = read-out: pLC50 (the source's name) (converted)

In the case of `c1ccc(-c2nc(Nc3ccc(-c4nc5ccccc5[nH]4)cc3)nc(N3CCOCC3)n2)cc1`, the growth at 100 µM [1] is reported as -94%, the GI50 (Malme-3M; read-out: GI50) is reported as 2 µM and the CC50 (Malme-3M; [23]) is reported as 7.42 µM. It also gave a TGI (Malme-3M; read-out: TGI) of 3.85 µM, a GI50 (Malme-3M; read-out: pGI50 (converted)) of 2 µM and a CC50 (Malme-3M; [24]) of 7.41 µM. The TGI (Malme-3M; read-out: pTGI (converted)) was 3.89 µM, the GI50 (SK-MEL-28; read-out: GI50) was 1.56 µM and the CC50 (SK-MEL-28; [23]) was 6.12 µM. For the same compound, the TGI (SK-MEL-28; read-out: TGI) was 3.09 µM, the GI50 (SK-MEL-28; read-out: pGI50 (converted)) was 1.55 µM and the CC50 (SK-MEL-28; [24]) was 6.17 µM. For the same compound, the TGI (SK-MEL-28; read-out: pTGI (converted)) was 3.09 µM, the growth at 10 µM [2] was -87% and the growth at 100 µM (A549 [3]) was -64%. The growth at 0.1 µM (MDA-MB-435) was 101%, the growth at 10 µM [4] was -89% and the growth at 0.01 µM (A549 [5]) was 103%. It also gave a growth at 0.1 µM (786-0) of 78%, a growth at 0.1 µM [6] of 106% and a growth at 1 µM [7] of 65%. For the same compound, the growth at 1 µM (A549 [8]) was 96%, the growth at 1 µM (NCI-H322M) was 86% and the growth at 1 µM (NCI-H460) was 45%. The growth at 1 µM [9] was 39%, the growth at 0.01 µM (NCI-H522 [10]) was 100% and the growth at 0.01 µM [11] was 98%. It also gave a growth at 0.01 µM (U-251) of 105%, a growth at 0.01 µM [12] of 94% and a growth at 1 µM [13] of 84%. For the same compound, the growth at 1 µM [14] was 104%, the growth at 10 µM (A549 [15]) was -63% and the growth at 10 µM (NCI-H522 [16]) was -75%. It also gave a growth at 10 µM (KM12 [17]) of -84%, a growth at 10 µM (NCI-H522 [18]) of -68.2% and a growth at 10 µM (KM12 [19]) of -76.6%. For the same compound, the Activity (Albumin) was 20 nm, the GI50 [20] was 1.2 µM and the TGI [20] was 2.72 µM. It also gave a CC50 [20, 23] of 6.27 µM, a GI50 [21] of 1.51 µM and a TGI [21] of 3.07 µM. It also gave a CC50 [21, 23] of 6.25 µM, a GI50 [22] of 1.63 µM and a TGI [22] of 4.08 µM. The CC50 [22, 23] was 8.74 µM.
